Screening results: PubChem BioAssay, several laboratories
zfTRPN1 agonist – agonists of zebrafish TRPN1 channel; activation, % at 3 µM; AID 1424; actives 0.18% (n = 220,000); HEK293 zebrafish TRPN1-YFP, Fluo-8 calcium fluorescence; 100% = response to 87 µM carbachol;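 active means activation above its plate's cutoff, the mean activation of test wells on that plate plus 3 SD, cut at about 19% in these data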;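 further: 0% = DMSO alone and 100% = 87 µM carbachol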
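Assay system: Zebrafish TRPN1-YFP in HEK293 cells | Incubation: Dye loading 1 h at 37 °C, then 30 min room temperature | Measured by: Kinetic Fluo-8 fluorescence, ex 470-495, em 515-575 nm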
OXTR agonist – human OXTR agonism. actives 0.32% (n = 320,000). P30559. AID 2435. activation, % at 3 µM. CHO-OTR cells, Fluo-8 calcium fluorescence; normalized: DMSO 0%, oxytocin 100%;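 active means activation above the mean of all tested compounds plus 3 SD, cutoff set per screening run, cut at about 20% in these data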;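 further: peak over basal fluorescence ratio from a 100 s FLIPR kinetic read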
V1R ag counter – activates human V1a receptor in oxytocin agonist counter-screen. P37288. CHO-V1R cells, Fluo-8 calcium fluorescence, agonist mode; 0% DMSO, 100% 3 nM vasopressin. actives 0.25% (n = 320,000). activation, % at 3 µM;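 active means activation above the mean activation of all tested compounds plus 3 SD, per screening run, cut at about 20% in these data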;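 further: signal is peak over basal fluorescence ratio across a 100 second FLIPR read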
Target sequence (P37288 whole entry, looked up): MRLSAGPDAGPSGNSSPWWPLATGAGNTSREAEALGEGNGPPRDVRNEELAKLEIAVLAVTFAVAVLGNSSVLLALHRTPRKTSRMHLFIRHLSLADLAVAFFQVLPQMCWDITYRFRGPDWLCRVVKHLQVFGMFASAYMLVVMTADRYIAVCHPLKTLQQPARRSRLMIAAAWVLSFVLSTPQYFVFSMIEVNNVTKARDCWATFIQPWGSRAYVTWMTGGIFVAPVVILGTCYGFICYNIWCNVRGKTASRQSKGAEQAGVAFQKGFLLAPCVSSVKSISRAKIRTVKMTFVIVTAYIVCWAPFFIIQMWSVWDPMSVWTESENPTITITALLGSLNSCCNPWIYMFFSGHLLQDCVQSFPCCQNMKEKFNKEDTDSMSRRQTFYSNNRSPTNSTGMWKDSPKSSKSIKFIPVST
TRPML3 agonist – human mucolipin-3 channel agonism. Q8TDD5. HEK293 TRPML3-YFP, Fluo-8 calcium fluorescence; 100% = the carbachol control signal. activation, % at 3 µM. actives 0.29% (n = 220,000). AID 1448;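 active means activation above its plate's cutoff, the mean activation of the plate's test wells plus 3 SD, cut at about 12% in these data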;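 further: 0% = DMSO only wells and 100% = carbachol wells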
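Test system: HEK293 cells stably carrying human TRPML3-YFP; Doses: single dose, 3 µM final nominal compound, 0.3% DMSO final; Schedule: dye loading 1 h 37 °C then 30 min ambient, 125 s read; Technique: Fluo-8 calcium fluorescence; Benchmarks: high control carbachol 87 µM, low control DMSO.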
CRFR2-BP ag – agonists of human CRF-binding protein/CRF-R2 receptor complex; HEK293 CRF-R2/CRF-BP, calcium dye fluorescence (FLIPR); percent of saturating CRF peptide response; activation, % at 13.2 µM; actives 0.46% (n = 350,000);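 active means activation of at least 50%, plus an integration ratio under a set limit after plate pattern correction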;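 further: plate controls were neutral control wells without compound for no effect and CRF at EC100 for full effect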
OXTR potentiate – potentiators of human oxytocin receptor | AID 2445 | actives 0.061% (n = 320,000) | P30559 | CHO-OTR cells, Fluo-8 calcium fluorescence, potentiator mode; 0% = oxytocin EC15, 100% = EC100 | activation, % at 3 µM;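 active means activation above that plate's cutoff, the mean activation of tested compounds plus 3 SD, cut at about 6.6% in these data, passing the limit was not always enough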;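 further: 100% uses oxytocin at 75 nM as the full agonist control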
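Assay system: CHO cell line stably expressing human OTR. Reagent: EC15 oxytocin agonist. Dosing: single dose, 3.0 µM nominal final compound concentration. Timing: compound 6 min at room temperature before oxytocin, 100 s read. Signal: kinetic Fluo-8 calcium fluorescence. Controls: oxytocin EC15 low and EC100 high.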
V1R ag confirm – human V1a receptor agonism, confirmation. shares compounds with V1R ag counter. CHO-V1R cells, Fluo-8 calcium fluorescence, agonist. actives 20% (n = 180). AID 434964. activation, % at 3 µM;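 active means average activation exceeds primary screen hit cutoff, cut at about 21% in these data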;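 further: peak over basal fluorescence ratio during a 100 s FLIPR read; 0% = DMSO only wells and 100% = 3 nM vasopressin wells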
OXTR counter – activates oxytocin receptor in V1a agonist counter-screen; shares compounds with V1R ag counter; CHO-OTR cells, Fluo-8 calcium fluorescence; activation, % at 3 µM; actives 10% (n = 180);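 active means mean activation over three repeats above the cutoff from the earlier oxytocin receptor agonist screen, cut at about 20% in these data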;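 further: peak over minimum fluorescence ratio within a 100 second FLIPR read; 0% = DMSO only wells and 100% = oxytocin high control wells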
An asterisk follows results filed as active; x = no result given; ! = a repeat was not active. The list is not random: actives were taken first. Their share in the collection is about 0.85%.

SMILES	zfTRPN1 agonist	OXTR agonist	V1R ag counter	TRPML3 agonist	CRFR2-BP ag	OXTR potentiate	V1R ag confirm	OXTR counter
C[C@H](CO)N1C[C@H](C)[C@@H](CN(C)Cc2ccc(-c3ccccc3)cc2)Oc2c(NS(=O)(=O)c3cn(C)cn3)cccc2C1=O	x	1	77*	x	-1	-4	-1	1
CCOC(=O)c1[nH]c(CN2CCN(c3ccc(OC)cc3)CC2)c(C(=O)OCC)c1C	x	18	24*	x	9	-29	12	22*
CCOC(=O)C1CCN(S(=O)(=O)c2ccc(C)cc2)CC1	0	0	0	0	0	-9	x	x
Cc1ccc(NC(=O)c2ccc(OCC3CCCO3)cc2)cc1Cl (configuration not stated)	x	x	x	x	5	x	x	x
COc1c(C)cc(Br)cc1C(=O)NC(=S)NCc1ccco1	x	1	2	x	0	-7	x	x
CC1CC(=O)Nc2ccccc2N1C(=O)COc1ccccc1C(N)=O (configuration not stated)	x	x	x	x	-2	x	x	x
COc1ccc(Nc2nc(N)nc(CSc3nncn3C)n2)cc1	-1	0	0	1	10	-2	x	x
N#Cc1cccc(NC(=O)CSc2ccc3c4c(cccc24)C(=O)c2ccccc2-3)c1	3	14	41*	3	224*	-11	107*	84*
CCOc1ccc(NC(=O)Cn2sc3nc(C)cc(C)c3c2=O)cc1	0	4	5	1	0	-10	x	x
O=S(=O)(NCc1cccnc1)c1ccc(Cl)c2ccccc12	x	4	4	x	3	-10	x	x
Cc1ccc(S(=O)(=O)Nc2ccccc2-c2ccccc2NS(=O)(=O)c2ccc(C)cc2)cc1	1	1	2	-1	-1	-16	x	x
O=C(O)c1cc(-c2ccc(/C=c3\sc4nc5ccc(Br)cc5n4c3=O)o2)ccc1Cl	x	4	2	x	x	-10	x	x
CC1(C)CC(=O)C(C(C2=C(O)CC(C)(C)CC2=O)c2ccc(Cl)c([N+](=O)[O-])c2)C(=O)C1 (configuration not stated)	0	8	48*	-1	-1	-6	16	10
CS(=O)(=O)c1ccccc1C(=O)Nc1ccccc1Cc1ccccc1	x	1	0	x	-1	1	x	x
CCOc1cc(/C=C2\CCCc3c2nc2ccccc2c3C(=O)O)ccc1OC	x	7	60*	x	201*	1	0	0
O=C(COc1ccccc1[N+](=O)[O-])N/N=C/c1ccc(O)c([N+](=O)[O-])c1	0	3	67*	0	-3	-14	0	-1
CC1=NN(c2ccc(Cl)cc2)C(=O)C1C(c1cccc(O)c1)c1c(C)[nH]n(-c2ccc(Cl)cc2)c1=O (configuration not stated)	3	13	20*	3	1	-9	2	1
Cc1ccc(NC(=O)C2CCN(S(C)(=O)=O)CC2)cc1Cl	x	2	2	x	2	5	x	x
CC(C)(C)NC(=O)CC1C[C@H](C(=O)N2CCOCC2)[C@@]2(C)c3[nH]c4ccccc4c3CCN2C1=O (some centres not stated)	x	0	1	x	-1	5	x	x
O=C1c2ccccc2C(=O)N1CCC#Cc1ccc2cc(CCCO)oc(=O)c2c1	x	15	26*	x	0	-11	9	8
COC(=O)c1ccccc1NC(=O)C(C)n1nc(C)c2c(C)n(-c3ccccc3)nc2c1=O (configuration not stated)	x	1	23*	x	1	-10	0	-1
CCCCCCCCCCOC(=O)Cn1c(COc2ccc(OC)cc2)[n+](C)c2ccccc21	x	22*!	30*	x	8	-15	0	8
CCCCCCCCCCCCOC(=O)C[N+](C)(C)C	-1	4	26*	1	-1	-7	0	-1
CC(C)Cn1c(-c2ccc(Br)cc2)c[nH]c1=S	-4	8	35*	-1	-2	-24	0	-1
CC(=O)Nc1ccc(N2CCN(c3ccc(C(F)(F)F)cn3)CC2)nc1	1	6	25*	0	0	-13	2	2
SMILES	zfTRPN1 agonist	OXTR agonist	V1R ag counter	TRPML3 agonist	CRFR2-BP ag	OXTR potentiate	V1R ag confirm	OXTR counter
Cc1ccc(NC(=O)C(c2ccccc2)N2CCN(CC(=O)N3CCOCC3)CC2)cc1Cl (configuration not stated)	x	0	1	x	-1	-10	x	x
COc1ccc(N(CC(=O)N2CCN(c3cccc(C)c3)C(C)C2)S(=O)(=O)c2c(C)n[nH]c2C)cc1 (configuration not stated)	-1	0	23*	0	-1	-14	0	-1
Nc1nnc(SCc2c(F)cccc2Cl)s1	0	-2	2	1	0	-5	x	x
O=C(Nc1ccc(OCc2ccccc2)cc1)c1ccccc1	-1	0	-1	0	0	-5	x	x
Cc1cccc(NC(=S)NNC(=O)c2ccco2)c1	1	1	23*	1	-1	-3	0	0
O=C(NC(=S)NC1CCSC1=O)c1ccc([N+](=O)[O-])cc1 (configuration not stated)	x	1	1	x	x	-11	x	x
N#C/C(=C(/O)CSc1ccccn1)c1nc2ccccc2s1	7	14	27*	2	4	-15	2	1
Cc1ccc(C)c(C(C)NC(=S)NCc2ccc(F)cc2)c1 (configuration not stated)	x	16	24*	x	9	-18	5	9
COC(=O)c1ccc(C(=O)OC)c(NC(=S)N2CCOCC2)c1	-1	1	0	0	-3	-5	x	x
Cc1ccc(S(=O)(=O)N2CCOCC2)cc1C(=O)NCC1CCCCC1	x	-1	0	x	-1	-6	x	x
Cc1c(NC(=O)CSc2ccccc2C(=O)Nc2cccnc2)c(=O)n(-c2ccccc2)n1C	2	0	31*	0	8	1	-1	-1
CC1(CCc2ccc3c(c2)OCO3)NCCc2c1[nH]c1ccccc21 (configuration not stated)	x	16	30*	x	2	-16	10	22*
COc1ccccc1N1C(=O)c2cccc3c(N(C)CCO)ccc(c23)C1=O	x	18	31*	x	111*	-10	18	11
